By Ki is commonly meant the dissociation constant of the complex between target and ligand, obtained from inhibition or displacement.

What all share (type): cell-based
Test [1] addresses T1, 5-hydroxytryptamine receptor 1A (Homo sapiens, UniProt P08908).
T1 sequence (P08908 whole entry): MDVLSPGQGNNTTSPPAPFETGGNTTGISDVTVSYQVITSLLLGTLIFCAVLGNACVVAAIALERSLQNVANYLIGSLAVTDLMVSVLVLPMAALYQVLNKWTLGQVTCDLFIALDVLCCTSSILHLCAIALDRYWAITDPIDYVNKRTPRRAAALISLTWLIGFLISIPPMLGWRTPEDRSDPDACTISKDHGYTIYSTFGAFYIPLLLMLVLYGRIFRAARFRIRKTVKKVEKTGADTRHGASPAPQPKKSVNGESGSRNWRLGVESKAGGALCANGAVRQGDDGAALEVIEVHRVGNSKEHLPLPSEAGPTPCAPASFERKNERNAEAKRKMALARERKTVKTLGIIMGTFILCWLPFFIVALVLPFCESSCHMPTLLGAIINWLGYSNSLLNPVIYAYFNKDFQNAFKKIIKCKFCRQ
The experiment in a line: Binding affinity towards human 5-hydroxytryptamine 1A receptor by the displacement of [3H]5-HT radioligand from the cloned receptor expressed in HeLa cells. Put shortly:
(§1)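 Affinities are given as the geometric mean of 3–6 independent determinations; some values rest on only 2 determinations.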

Test [2] deals with 5-hydroxytryptamine receptor 7 (Homo sapiens, UniProt P34969). Put plainly: Binding affinity towards human 5-hydroxytryptamine 7 receptor by the displacement of [3H]-5-HT radioligand from the cloned receptor expressed in CHO cells. (Displacement assays read how much labelled ligand stays bound in the presence of the test substance.)
The target of the next test is D(2) dopamine receptor (Homo sapiens, UniProt P14416). The experiment in a line: Binding affinity towards human dopamine receptor D2 by the displacement of [3H]spiperone radioligand from the cloned receptor expressed in CHO cells. In short, it runs like this: as §1
Test [3] concerns the target 5-hydroxytryptamine receptor 2A (Homo sapiens, UniProt P28223). Put plainly: Binding affinity towards human 5-hydroxytryptamine 2A receptor by the displacement of [3H]ketanserin radioligand from the cloned receptor expressed in CHO cells. Put shortly: as §1

D(2) dopamine receptor, sequence (P14416 whole entry): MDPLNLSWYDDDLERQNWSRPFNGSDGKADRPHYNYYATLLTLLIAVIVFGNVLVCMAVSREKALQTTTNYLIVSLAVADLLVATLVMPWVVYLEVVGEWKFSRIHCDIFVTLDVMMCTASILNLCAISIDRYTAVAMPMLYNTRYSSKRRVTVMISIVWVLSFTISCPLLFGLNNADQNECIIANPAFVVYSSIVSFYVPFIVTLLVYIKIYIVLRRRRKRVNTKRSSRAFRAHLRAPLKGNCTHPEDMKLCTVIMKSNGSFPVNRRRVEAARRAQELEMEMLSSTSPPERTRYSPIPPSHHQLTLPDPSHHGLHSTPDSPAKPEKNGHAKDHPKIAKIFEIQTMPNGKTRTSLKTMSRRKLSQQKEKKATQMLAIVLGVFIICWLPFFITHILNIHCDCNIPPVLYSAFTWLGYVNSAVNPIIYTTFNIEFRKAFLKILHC
5-hydroxytryptamine receptor 7, sequence (P34969 whole entry): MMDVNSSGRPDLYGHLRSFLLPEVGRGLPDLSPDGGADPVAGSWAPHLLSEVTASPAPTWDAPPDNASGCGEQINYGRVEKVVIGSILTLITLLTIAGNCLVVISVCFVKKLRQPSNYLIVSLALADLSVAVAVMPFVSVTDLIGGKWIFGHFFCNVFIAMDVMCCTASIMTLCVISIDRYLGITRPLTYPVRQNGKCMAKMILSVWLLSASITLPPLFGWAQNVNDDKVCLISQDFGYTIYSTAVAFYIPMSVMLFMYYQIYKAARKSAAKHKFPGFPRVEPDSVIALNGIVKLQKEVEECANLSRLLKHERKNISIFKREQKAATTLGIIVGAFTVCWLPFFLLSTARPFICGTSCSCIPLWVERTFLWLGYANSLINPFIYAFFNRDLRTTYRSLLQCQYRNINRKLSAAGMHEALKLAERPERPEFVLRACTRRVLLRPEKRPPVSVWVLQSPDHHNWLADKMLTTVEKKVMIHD
5-hydroxytryptamine receptor 2A, sequence (P28223 whole entry): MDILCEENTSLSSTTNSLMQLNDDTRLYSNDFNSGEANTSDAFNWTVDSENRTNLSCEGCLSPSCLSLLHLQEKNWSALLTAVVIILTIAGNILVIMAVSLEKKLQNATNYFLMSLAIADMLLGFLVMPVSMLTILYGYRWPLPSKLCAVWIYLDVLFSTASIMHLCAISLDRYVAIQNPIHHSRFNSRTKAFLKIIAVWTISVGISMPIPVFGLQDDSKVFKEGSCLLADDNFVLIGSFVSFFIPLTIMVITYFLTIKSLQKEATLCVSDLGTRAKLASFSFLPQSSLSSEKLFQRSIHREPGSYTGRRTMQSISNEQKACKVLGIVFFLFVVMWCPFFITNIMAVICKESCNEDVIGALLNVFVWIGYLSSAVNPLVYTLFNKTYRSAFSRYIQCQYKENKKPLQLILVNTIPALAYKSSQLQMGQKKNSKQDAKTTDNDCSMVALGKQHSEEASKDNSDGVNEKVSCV

Regarding `CN(C)CCSc1ccnc(-c2ccccc2)c1`, the results for the Ki in test [1] and in test [2] were 1200 nM and 100 nM, respectively.
On D(2) dopamine receptor, `CN(C)CCSc1cccc(-c2ccccc2)n1` had a Ki of 450 nM. In other words, the sub-micromolar range.
For `CN(C)CCSc1cccc(C2(O)CCCCC2)n1`, the Ki in test [1] is 41 nM; in test [3] it was 480 nM; in test [2] it was 7.2 nM; at D(2) dopamine receptor, above 1000 nM.
Regarding `CN(C)CCSc1nc(-c2ccncc2)cs1`, the Ki in test [1] is 90 nM; in test [3], above 200 nM; in test [2], 27 nM; on D(2) dopamine receptor, 130 nM.
Regarding `CN(C)CCSc1nccs1`, in test [2], the Ki was found to be 6800 nM.
As for `CN(C)CCSc1nc(C(C)(C)C)cs1`, the Ki in test [1] was 2200 nM; in test [3] it was 1200 nM; in test [2], 22 nM; on D(2) dopamine receptor, above 1000 nM.
For the molecule `CN(C)CCSc1cccc(C2CCCCC2)n1`, the Ki came out at 8.7 nM in test [1], 230 nM in test [3], 0.7 nM in test [2] and 1300 nM on D(2) dopamine receptor.
In test [2], `CN(C)CCSc1n[nH]c(-c2ccccc2)n1` registered a Ki of 1200 nM.
`CN(C)CCSc1cccc(Br)n1`: the Ki in test [1] is 37 nM; in test [3] it was 270 nM; in test [2], 4.1 nM; at D(2) dopamine receptor it was 870 nM.
For `CN(C)CCSc1nc(-c2ccccc2)cs1` the same measures were 210 nM, 640 nM, 12 nM and above 1000 nM.
`CN(C)CCSc1ncc(-c2ccccc2)s1`: in test [2], the Ki amounted to 3200 nM.
With `CN(C)CCSc1nnc(-c2ccccc2)o1`, in test [2], the Ki was above 4000 nM.
Take `CN(C)CCSc1nc2ccccc2s1`: the Ki was 830 nM in test [1], 1000 nM in test [3], 84 nM in test [2] and above 1000 nM at D(2) dopamine receptor.
Consider `Cc1sc(SCCN(C)C)nc1-c1ccccc1`, for which, in test [2], the affinity, expressed as Ki, was 170 nM.

Values taken from ChEMBL document CHEMBL1147426, “Thiazoles and thiopyridines: novel series of high affinity h5HT(7) ligands” (Bioorg Med Chem Lett, 2004).
